ChEMBL document CHEMBL4371041, “Synthesis and evaluation of thieno[3,2-d]pyrimidine derivatives as novel FMS inhibitors” (Bioorg Med Chem Lett, 2019)

What was measured:
[1] = tested on: NFS-60; assay: Growth inhibition of mouse NFS60 cells after 72 hrs by CellTiter96 AQueous one solution cell proliferation assay; type: functional; settings: NFS-60, 72 h
[2] = Oral bioavailability in CD-1 mouse at 10 mg/kg; type: ADME, organism-based; settings: in vivo
[3] = Cmax in CD-1 mouse at 3 mg/kg, iv; type: ADME, organism-based; design: dose 3 mg/kg, route intravenous; settings: in vivo
[4] = AUC (0 to 7 hrs) in CD-1 mouse at 3 mg/kg, iv; type: ADME, organism-based; design: dose 3 mg/kg, time < 7 hr, route intravenous; settings: in vivo
[5] = AUC (0 to 7 hrs) in CD-1 mouse at 10 mg/kg, po; type: ADME, organism-based; design: time < 7 hr, dose 10 mg/kg, route oral; settings: in vivo
[6] = Cmax in CD-1 mouse at 10 mg/kg, po; type: ADME, organism-based; design: dose 10 mg/kg, route oral; settings: in vivo
[7] = Clearance in CD-1 mouse at 3 mg/kg, iv; type: ADME, organism-based; settings: in vivo
[8] = Half life in CD-1 mouse at 10 mg/kg, po; type: ADME, organism-based; settings: in vivo
[9] = Volume of distribution in CD-1 mouse at 3 mg/kg, iv; type: ADME, organism-based; settings: in vivo
[10] = Half life in CD-1 mouse at 3 mg/kg, iv; type: ADME, organism-based; settings: in vivo
[11] = Tmax in CD-1 mouse at 10 mg/kg, po; type: ADME, organism-based; settings: in vivo
[12] = Stability in human hepatocytes assessed as parent compound remaining measured after 60 mins; type: ADME, cell-based, Hepatocyte; settings: read-out: Stability
[13] = molecular target: Cytochrome P450 1A2 (Homo sapiens, UniProt P05177); assay: Inhibition of CYP1A2 in human liver microsomes by LC-MS/MS analysis; type: ADME
Sequence of Cytochrome P450 1A2 (P05177 whole entry): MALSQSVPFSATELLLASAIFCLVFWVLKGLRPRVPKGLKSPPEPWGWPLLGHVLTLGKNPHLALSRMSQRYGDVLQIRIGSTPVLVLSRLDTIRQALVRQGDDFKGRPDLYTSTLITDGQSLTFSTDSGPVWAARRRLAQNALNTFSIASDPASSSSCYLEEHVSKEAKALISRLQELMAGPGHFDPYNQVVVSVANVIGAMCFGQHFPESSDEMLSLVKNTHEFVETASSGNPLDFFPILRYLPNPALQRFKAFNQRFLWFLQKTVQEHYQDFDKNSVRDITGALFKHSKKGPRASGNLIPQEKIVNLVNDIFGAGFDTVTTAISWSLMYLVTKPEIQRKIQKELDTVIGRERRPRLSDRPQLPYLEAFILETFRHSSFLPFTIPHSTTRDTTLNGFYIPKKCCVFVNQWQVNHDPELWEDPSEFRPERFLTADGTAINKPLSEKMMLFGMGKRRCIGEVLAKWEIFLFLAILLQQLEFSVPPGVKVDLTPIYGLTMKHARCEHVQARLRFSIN
Procedure, shortened: (§1)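 Reversible CYP inhibition measured in human liver microsomes; metabolite formation quantified by LC/MS/MS.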

[14] = molecular target: Cytochrome P450 3A4 (Homo sapiens, UniProt P08684); assay: Inhibition of CYP3A4 in human liver microsomes by LC-MS/MS analysis; type: ADME; procedure, shortened: as §1
Sequence of Cytochrome P450 3A4 (P08684 whole entry): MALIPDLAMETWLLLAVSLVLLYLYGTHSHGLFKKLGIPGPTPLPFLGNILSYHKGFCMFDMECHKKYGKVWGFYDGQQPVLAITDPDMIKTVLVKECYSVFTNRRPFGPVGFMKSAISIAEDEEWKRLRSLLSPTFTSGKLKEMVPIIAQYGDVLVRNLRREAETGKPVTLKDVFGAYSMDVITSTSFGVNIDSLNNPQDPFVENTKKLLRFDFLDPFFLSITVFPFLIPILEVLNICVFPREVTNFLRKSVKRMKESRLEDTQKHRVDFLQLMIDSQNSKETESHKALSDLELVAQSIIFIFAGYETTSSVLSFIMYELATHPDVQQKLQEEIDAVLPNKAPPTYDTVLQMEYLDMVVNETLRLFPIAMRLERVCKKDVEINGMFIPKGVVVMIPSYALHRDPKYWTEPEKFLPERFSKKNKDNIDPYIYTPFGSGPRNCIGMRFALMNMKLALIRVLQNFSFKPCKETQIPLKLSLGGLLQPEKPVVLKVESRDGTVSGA

[15] = molecular target: Cytochrome P450 2C9 (Homo sapiens, UniProt P11712); assay: Inhibition of CYP2C9 in human liver microsomes by LC-MS/MS analysis; type: ADME; procedure, shortened: as §1
Sequence of Cytochrome P450 2C9 (P11712 whole entry): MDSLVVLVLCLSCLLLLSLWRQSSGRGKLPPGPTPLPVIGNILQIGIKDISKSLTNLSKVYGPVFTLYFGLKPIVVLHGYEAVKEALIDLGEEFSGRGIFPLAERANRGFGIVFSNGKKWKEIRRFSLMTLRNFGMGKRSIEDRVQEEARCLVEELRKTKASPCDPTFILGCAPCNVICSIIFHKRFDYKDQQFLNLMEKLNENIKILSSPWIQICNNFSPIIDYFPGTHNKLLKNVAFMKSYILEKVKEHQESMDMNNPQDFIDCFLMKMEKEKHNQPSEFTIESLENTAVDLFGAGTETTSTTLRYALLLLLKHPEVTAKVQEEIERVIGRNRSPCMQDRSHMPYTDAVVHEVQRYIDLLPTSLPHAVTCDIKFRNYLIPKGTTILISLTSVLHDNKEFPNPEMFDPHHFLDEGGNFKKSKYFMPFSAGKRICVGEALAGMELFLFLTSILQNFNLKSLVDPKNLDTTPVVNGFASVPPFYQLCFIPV

[16] = molecular target: Cytochrome P450 2D6 (Homo sapiens, UniProt P10635); assay: Inhibition of CYP2D6 in human liver microsomes by LC-MS/MS analysis; type: ADME; procedure, shortened: as §1
Sequence of Cytochrome P450 2D6 (P10635 whole entry): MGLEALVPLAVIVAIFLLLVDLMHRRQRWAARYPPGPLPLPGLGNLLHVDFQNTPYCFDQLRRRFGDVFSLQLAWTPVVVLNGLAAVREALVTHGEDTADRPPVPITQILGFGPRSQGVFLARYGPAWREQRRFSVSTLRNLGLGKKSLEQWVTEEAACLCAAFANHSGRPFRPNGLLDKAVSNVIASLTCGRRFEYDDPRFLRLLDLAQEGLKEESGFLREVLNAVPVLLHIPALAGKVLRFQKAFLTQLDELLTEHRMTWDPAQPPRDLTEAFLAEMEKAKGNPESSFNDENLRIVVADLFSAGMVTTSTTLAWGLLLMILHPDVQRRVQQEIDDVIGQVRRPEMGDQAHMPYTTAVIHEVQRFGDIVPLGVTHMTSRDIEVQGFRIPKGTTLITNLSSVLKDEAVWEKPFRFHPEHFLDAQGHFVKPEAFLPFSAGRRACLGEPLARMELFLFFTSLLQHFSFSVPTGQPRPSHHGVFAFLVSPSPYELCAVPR

[17] = molecular target: Cytochrome P450 2C19 (Homo sapiens, UniProt P33261); assay: Inhibition of CYP2C19 in human liver microsomes by LC-MS/MS analysis; type: ADME; procedure, shortened: as §1
Sequence of Cytochrome P450 2C19 (P33261 whole entry): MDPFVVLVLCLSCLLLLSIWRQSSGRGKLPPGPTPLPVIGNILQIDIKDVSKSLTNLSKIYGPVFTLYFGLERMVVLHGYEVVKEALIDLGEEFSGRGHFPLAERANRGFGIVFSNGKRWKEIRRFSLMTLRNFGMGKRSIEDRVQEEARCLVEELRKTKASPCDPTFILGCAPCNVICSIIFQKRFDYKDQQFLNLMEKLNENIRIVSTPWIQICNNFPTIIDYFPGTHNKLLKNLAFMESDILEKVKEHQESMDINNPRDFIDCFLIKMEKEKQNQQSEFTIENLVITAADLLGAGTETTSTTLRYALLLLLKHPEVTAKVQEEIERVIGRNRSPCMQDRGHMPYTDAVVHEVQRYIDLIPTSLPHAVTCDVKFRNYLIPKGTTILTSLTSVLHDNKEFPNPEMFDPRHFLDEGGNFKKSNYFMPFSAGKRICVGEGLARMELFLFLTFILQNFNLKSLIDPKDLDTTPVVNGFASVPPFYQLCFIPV

Structure (SMILES)	GI50 [1]	also measured
C=Cc1nn(Cc2cccc(C)n2)c2cccc(NC(=O)c3csc4c(N)ncnc34)c12	4.46 µM	–
Nc1ncnc2c(C(=O)Nc3cccc4c3c(Br)nn4Cc3cccc(F)n3)csc12	0.233 µM	–
Cc1cccc(Cn2nc(Br)c3c(NC(=O)c4csc5c(N)ncnc45)cccc32)n1	0.0275 to 0.028 µM	bioavailability [2]: 37%; Cmax [3]: 2.4 µg/mL; AUC(0-t) at 7 h [4]: 5.76 µg·h/mL; AUC(0-t) at 7 h [5]: 6.06 µg·h/mL; Cmax [6]: 1.62 µg/mL; clearance [7]: 0.4 L/h/kg; half-life [8]: 3.9 h; Vd [9]: 1.4 L/kg; half-life [10]: 2.6 h; Tmax [11]: 1 h
Cc1cccc(Cn2nc(I)c3c(NC(=O)c4csc5c(N)ncnc45)cccc32)n1	0.03 µM	–
COc1ccc(COc2ccc(Cc3cnc(N)nc3N)cc2OC)cc1 [GW632580X]	0.094 µM	–
COc1cccc(Cn2nc(Br)c3c(NC(=O)c4csc5c(N)ncnc45)cccc32)n1	0.034 µM	–
Nc1ncnc2c(C(=O)Nc3cccc4c3c(Br)nn4Cc3ccncc3)csc12	0.135 µM	–
Cc1cccc(Cn2nc(Cl)c3c(NC(=O)c4csc5c(N)ncnc45)cccc32)n1	0.008 µM	remaining at 1 h [12]: 66%
Nc1ncnc2c(C(=O)Nc3cccc4c3c(Br)nn4Cc3cccnc3)csc12	0.077 µM	IC50 [13]: < 0.25 µM; IC50 [14]: 0.31 µM; IC50 [15]: 1.38 µM; IC50 [16]: > 20 µM; IC50 [17]: 2.02 µM
Nc1ncnc2c(C(=O)Nc3cccc4c3c(Br)nn4Cc3ccccc3)csc12	1.01 µM	–
Nc1ncnc2c(C(=O)Nc3cccc4c3c(Br)nn4CC3CCCCC3)csc12	0.254 µM	–
Nc1ncnc2c(C(=O)Nc3cccc4c3c(Br)nn4Cc3ccccn3)csc12	2.5 µM	–
C#CCn1nc(Br)c2c(NC(=O)c3csc4c(N)ncnc34)cccc21	> 10 µM	–
CCc1nn(Cc2cccc(C)n2)c2cccc(NC(=O)c3csc4c(N)ncnc34)c12	> 10 µM	–
Nc1ncnc2c(C(=O)Nc3cccc4c3c(Br)nn4Cc3cccc(Br)n3)csc12	0.243 µM	–
CCn1nc(Cn2nc(Br)c3c(NC(=O)c4csc5c(N)ncnc45)cccc32)cc1C(C)C	0.062 µM	–
COc1ccc(Cn2nc(Br)c3c(NC(=O)c4csc5c(N)ncnc45)cccc32)cc1	2.39 µM	–
